pIC50: −log10 of the molar value. Calls of active or inactive are those of the source. No cut-off for these calls is given here.
Columns and labels:
TERT-RPE1 = experiment: cells; format: ADME, cell-based; conditions: Homo sapiens, RPE-1, 72 h
CAPAN-1 = experiment: cells; format: functional, cell-based; conditions: Homo sapiens, CAPAN-1, 72 h
HCT-116 = experiment: Antiproliferative activity against human HCT-116 cells assessed as inhibition of cell proliferation measured after 72 hrs by real time imaging analysis; format: functional, cell-based; conditions: HCT-116, 72 h
Summary of the method: (§1)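 Adherent cells seeded at 500–1500 per well and incubated overnight, then treated at seven concentrations from 100 to 6.4 x 10^-3 µM. Kept at 37°C for 72 h with real-time imaging every 3 h (one field per well, 10x). Growth quantified as percent confluence; IC50 calculated from area under the curve.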

NCI-H460 = experiment: Antiproliferative activity against human NCI-H460 cells assessed as inhibition of cell proliferation measured after 72 hrs by real time imaging analysis; format: functional, cell-based; conditions: NCI-H460, 72 h
Summary of the method: as §1

[1] = Antiproliferative activity against human DND41 cells assessed as inhibition of cell proliferation measured after 72 hrs by real time imaging analysis; format: functional, cell-based; conditions: DND41, 72 h
Summary of the method: (§2)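 Suspension cells seeded at 2500–5500 per well into wells already holding compound, seven concentrations from 100 to 6.4 x 10^-3 µM. Incubated at 37°C for 72 h with imaging every 3 h (one field per well, 10x). Growth taken as percent confluence; IC50 derived from area under the curve.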

HL-60 = experiment: cells; format: functional, cell-based; conditions: Homo sapiens, HL-60, 72 h
K562 = experiment: Antiproliferative activity against human K562 cells assessed as inhibition of cell proliferation measured after 72 hrs by real time imaging analysis; format: functional, cell-based; conditions: K562, 72 h
Summary of the method: as §2

MM1.S = experiment: cells; format: functional, cell-based; conditions: Homo sapiens, 72 h
Z-138 = experiment: cells; format: functional, cell-based; conditions: Homo sapiens, Z-138, 72 h
cells = format: ADME, cell-based; conditions: Homo sapiens, PBMC, 72 h
HEp-2 = experiment: Inhibition of alpha-tubulin polymerization in human HEp-2 cells assessed as disintegration of microtubule network at 0.3 to 30 uM measured after 3 hrs by DAPI staining based immunoflourescence method relative to vincristine; format: cell-based; conditions: dose 0.3-30 µM
Summary of the method: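 HEp-2 cells seeded at 15000 per well and incubated overnight, then exposed 3 h to compound or DMSO carrier. Fixed in 4% PFA and permeabilised. Stained with mouse anti-alpha-tubulin and Alexa Fluor 488 anti-mouse IgG, with DAPI nuclear counterstain. Imaged by confocal microscopy at 63x water immersion. Vincristine and docetaxel served as references.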

Tubulin (Sus scrofa) = experiment: Inhibition of porcine brain tubulin polymerization in presence of GTP at 30 uM measured every 60 secs for 1 hr by multiplate reader method

Row | pIC50 (CAPAN-1) | pIC50 (HCT-116) | pIC50 (NCI-H460) | pIC50 (HL-60) | pIC50 (K562) | pIC50 (MM1.S) | pIC50 (Z-138) | pIC50 (cells) | inhibition (Tubulin (Sus scrofa)) | SMILES | pIC50 (TERT-RPE1) | pIC50 [1] | inhibition (HEp-2)
1 | 4.85 | 4.31 | 4.56 | 4.38 | < 4.00 | < 4.00 | 4.17 | – | – | N#C/C(=C\c1ccc[nH]1)c1nc2ccccc2n1-c1ccccc1 | 4.49 | 4.39 | –
2 | 4.52 | 4.30 | 4.83 | 4.48 | < 4.00 | 4.14 | 4.34 | – | – | CC(C)Cn1c(C(C#N)=Cc2ccc([N+](=O)[O-])cc2)nc2ccccc21 | 4.27 | 4.26 | –
3 | 6.70 | 6.40 | 6.22 | 6.70 | 5.85 | 5.89 | 6.40 | < 4.12 | Active | CC(C)Cn1c(C(C#N)=Cc2ccc(N(C)C)cc2)nc2ccc(C#N)cc21 | 5.77 | 6.52 | Active
4 | 5.29 | 5.15 | 5.28 | 5.17 | 4.87 | 4.61 | 4.92 | – | – | N#C/C(=C\c1c[nH]c2ccccc12)c1nc2ccccc2n1-c1ccccc1 | 4.89 | 5.00 | –
5 | 6.52 | 6.22 | 6.40 | 6.52 | 5.68 | 5.82 | 6.40 | < 4.01 | Active | CC(C)Cn1c(C(C#N)=Cc2ccc(N(C)C)cc2)nc2ccccc21 | 5.37 | 6.70 | Active
6 | 5.00 | 4.91 | 4.87 | 4.82 | < 4.00 | 4.20 | 4.90 | – | – | N#C/C(=C\c1cnc2ccccc2c1)c1nc2ccccc2n1-c1ccccc1 | 4.91 | 4.85 | –
7 | 4.36 | 4.30 | 4.34 | 4.50 | < 4.00 | 4.23 | 4.52 | – | – | N#C/C(=C\c1cccnc1)c1nc2ccccc2n1-c1ccccc1 | 4.26 | 4.22 | –
8 | 4.69 | 4.28 | 4.49 | 4.61 | 4.24 | 4.02 | 4.51 | – | – | Cn1c(/C(C#N)=C/c2ccc(Br)cc2)nc2ccccc21 | 4.33 | 4.38 | –
9 | 4.07 | < 4.00 | 4.17 | < 4.00 | < 4.00 | < 4.00 | < 4.00 | – | – | Cn1c(/C(C#N)=C/c2ccc[nH]2)nc2ccccc21 | < 4.00 | 4.13 | –
10 | 8.06 | 8.77 | 8.62 | 8.14 | 7.82 | 7.93 | 7.85 | – | – | CC(=O)O[C@@]12CO[C@@H]1C[C@H](O)[C@@]1(C)C(=O)[C@H](O)C3=C(C)[C@@H](OC(=O)[C@H](O)[C@@H](NC(=O)OC(C)(C)C)c4ccccc4)C[C@@](O)([C@@H](OC(=O)c4ccccc4)[C@H]21)C3(C)C [DOCETAXEL ANHYDROUS] | 7.26 | 7.90 | –
11 | 5.51 | 4.57 | 4.34 | 4.96 | < 4.00 | < 4.00 | 4.76 | – | – | CN(C)c1ccc(/C=C(\C#N)c2nc3ccc(C#N)cc3n2-c2ccccc2)cc1 | 4.56 | 4.25 | –
12 | 4.25 | 4.16 | < 4.00 | 4.17 | < 4.00 | < 4.00 | 4.02 | – | – | CN(C)c1ccc(/C=C(\C#N)c2nc3ccc(C#N)cc3n2C)cc1 | 4.09 | < 4.00 | –
13 | 4.17 | < 4.00 | 4.65 | 4.48 | < 4.00 | < 4.00 | 4.35 | – | – | Cn1c(/C(C#N)=C/c2cnc3ccccc3c2)nc2ccccc21 | 4.40 | 4.30 | –
14 | 4.69 | 4.37 | 4.58 | 4.54 | 4.27 | 4.18 | 4.40 | – | – | CC(C)Cn1c(/C(C#N)=C/c2ccccc2)nc2ccccc21 | 4.35 | 4.22 | –
15 | 4.24 | 4.07 | 4.23 | 4.23 | < 4.00 | < 4.00 | < 4.00 | – | – | Cn1c(/C(C#N)=C/c2cccnc2)nc2ccccc21 | 4.22 | < 4.00 | –
16 | 4.88 | 4.54 | 4.92 | 4.87 | 4.43 | 4.15 | 5.00 | – | – | Cn1c(/C(C#N)=C/c2c[nH]c3ccccc23)nc2ccccc21 | 4.56 | 4.83 | –
17 | 4.89 | 4.80 | 4.92 | 5.07 | 4.41 | 4.45 | 4.96 | – | – | N#C/C(=C\c1ccc(Br)cc1)c1nc2ccccc2n1-c1ccccc1 | 4.64 | 4.91 | –

Row | SMILES | pIC50 (CAPAN-1) | pIC50 (HCT-116) | pIC50 (NCI-H460) | pIC50 (HL-60) | pIC50 (K562) | pIC50 (MM1.S) | pIC50 (Z-138) | pIC50 (cells) | inhibition (Tubulin (Sus scrofa)) | pIC50 (TERT-RPE1) | pIC50 [1] | inhibition (HEp-2)
18 | CN[C@@H]1C[C@H]2O[C@@](C)([C@@H]1OC)n1c3ccccc3c3c4c(c5c6ccccc6n2c5c31)C(=O)NC4 [STAUROSPORINE] | – | 7.55 | – | – | 7.11 | – | – | – | – | – | 7.80 | –

Source: ChEMBL document CHEMBL4818996, “N-substituted benzimidazole acrylonitriles as in vitro tubulin polymerization inhibitors: Synthesis, biological activity and computational analysis” (Eur J Med Chem, 2021)
